# Test system: Staphylococcus aureus
# Test: Antibacterial activity against methicillin-sensitive Staphylococcus aureus isolate 12-6
# Type: functional
# Procedure, shortened: (§1)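 MIC determined in vitro by a standard technique and defined as the lowest compound concentration giving complete inhibition of bacterial growth. The Gram-positive and Gram-negative panels were tested alongside gemifloxacin, levofloxacin and ciprofloxacin reference drugs.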
row,SMILES,MIC
1,C[C@H]1COc2c(N3CCN(C)CC3)c(F)cc3c(=O)c(C(=O)O)cn1c23.C[C@H]1COc2c(N3CCN(C)CC3)c(F)cc3c(=O)c(C(=O)O)cn1c23.O [LEVOFLOXACIN],0.125 µg/mL

# Test system: Streptococcus pneumoniae
# Test: Antibacterial activity against Streptococcus pneumoniae isolate 12-5
# Type: functional
# Procedure, shortened: as §1
row,SMILES,MIC
1,C[C@H]1COc2c(N3CCN(C)CC3)c(F)cc3c(=O)c(C(=O)O)cn1c23.C[C@H]1COc2c(N3CCN(C)CC3)c(F)cc3c(=O)c(C(=O)O)cn1c23.O [LEVOFLOXACIN],0.125 µg/mL

# Test system: Escherichia coli
# Test: Antibacterial activity against Escherichia coli isolate 12-4
# Type: functional
# Procedure, shortened: as §1
row,SMILES,MIC
1,C[C@H]1COc2c(N3CCN(C)CC3)c(F)cc3c(=O)c(C(=O)O)cn1c23.C[C@H]1COc2c(N3CCN(C)CC3)c(F)cc3c(=O)c(C(=O)O)cn1c23.O [LEVOFLOXACIN],8 µg/mL

# Test system: Klebsiella pneumoniae
# Test: Antibacterial activity against extended-spectrum beta-lactamase-producing Klebsiella pneumoniae isolate 12-2
# Type: functional
# Procedure, shortened: as §1
row,SMILES,MIC
1,O=C(O)c1cn(C2CC2)c2cc(N3CCNCC3)c(F)cc2c1=O [CIPROFLOXACIN],4 µg/mL
2,C[C@H]1COc2c(N3CCN(C)CC3)c(F)cc3c(=O)c(C(=O)O)cn1c23.C[C@H]1COc2c(N3CCN(C)CC3)c(F)cc3c(=O)c(C(=O)O)cn1c23.O [LEVOFLOXACIN],8 µg/mL

# Test system: Staphylococcus epidermidis
# Test: Antibacterial activity against methicillin-sensitive Staphylococcus epidermidis isolate 12-2
# Type: functional
# Procedure, shortened: as §1
row,SMILES,MIC
1,O=C(O)c1cn(C2CC2)c2cc(N3CCNCC3)c(F)cc2c1=O [CIPROFLOXACIN],0.5 µg/mL
2,C[C@H]1COc2c(N3CCN(C)CC3)c(F)cc3c(=O)c(C(=O)O)cn1c23.C[C@H]1COc2c(N3CCN(C)CC3)c(F)cc3c(=O)c(C(=O)O)cn1c23.O [LEVOFLOXACIN],0.25 µg/mL

# Test system: Staphylococcus aureus
# Test: Antibacterial activity against methicillin-resistant Staphylococcus aureus isolate 12-3
# Type: functional
# Procedure, shortened: (§2)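 MIC determined in vitro by standard techniques, defined as the lowest compound concentration giving complete inhibition of bacterial growth. Gemifloxacin, levofloxacin and ciprofloxacin were tested alongside as reference drugs.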
row,SMILES,MIC
1,C[C@H]1COc2c(N3CCN(C)CC3)c(F)cc3c(=O)c(C(=O)O)cn1c23.C[C@H]1COc2c(N3CCN(C)CC3)c(F)cc3c(=O)c(C(=O)O)cn1c23.O [LEVOFLOXACIN],0.125 µg/mL

# Test system: Staphylococcus aureus
# Test: Antibacterial activity against methicillin-sensitive Staphylococcus aureus isolate 12-7
# Type: functional
# Procedure, shortened: as §1
row,SMILES,MIC
1,O=C(O)c1cn(C2CC2)c2cc(N3CCNCC3)c(F)cc2c1=O [CIPROFLOXACIN],64 µg/mL
2,C[C@H]1COc2c(N3CCN(C)CC3)c(F)cc3c(=O)c(C(=O)O)cn1c23.C[C@H]1COc2c(N3CCN(C)CC3)c(F)cc3c(=O)c(C(=O)O)cn1c23.O [LEVOFLOXACIN],32 µg/mL

# Test system: Klebsiella pneumoniae
# Test: Antibacterial activity against extended-spectrum beta-lactamase-producing Klebsiella pneumoniae isolate 12-4
# Type: functional
# Procedure, shortened: as §1
row,SMILES,MIC
1,O=C(O)c1cn(C2CC2)c2cc(N3CCNCC3)c(F)cc2c1=O [CIPROFLOXACIN],4 µg/mL
2,C[C@H]1COc2c(N3CCN(C)CC3)c(F)cc3c(=O)c(C(=O)O)cn1c23.C[C@H]1COc2c(N3CCN(C)CC3)c(F)cc3c(=O)c(C(=O)O)cn1c23.O [LEVOFLOXACIN],4 µg/mL

# Test system: Streptococcus pneumoniae
# Test: Antibacterial activity against Streptococcus pneumoniae isolate 12-2
# Type: functional
# Procedure, shortened: as §1
row,SMILES,MIC
1,C[C@H]1COc2c(N3CCN(C)CC3)c(F)cc3c(=O)c(C(=O)O)cn1c23.C[C@H]1COc2c(N3CCN(C)CC3)c(F)cc3c(=O)c(C(=O)O)cn1c23.O [LEVOFLOXACIN],0.125 µg/mL

# Test system: Staphylococcus aureus
# Test: Antibacterial activity against methicillin-resistant Staphylococcus aureus isolate 12-15
# Type: functional
# Procedure, shortened: as §2
row,SMILES,MIC
1,C[C@H]1COc2c(N3CCN(C)CC3)c(F)cc3c(=O)c(C(=O)O)cn1c23.C[C@H]1COc2c(N3CCN(C)CC3)c(F)cc3c(=O)c(C(=O)O)cn1c23.O [LEVOFLOXACIN],0.125 µg/mL

# Test system: Staphylococcus epidermidis
# Test: Antibacterial activity against methicillin-sensitive Staphylococcus epidermidis isolate 12-3
# Type: functional
# Procedure, shortened: as §1
row,SMILES,MIC
1,O=C(O)c1cn(C2CC2)c2cc(N3CCNCC3)c(F)cc2c1=O [CIPROFLOXACIN],0.06 µg/mL
2,C[C@H]1COc2c(N3CCN(C)CC3)c(F)cc3c(=O)c(C(=O)O)cn1c23.C[C@H]1COc2c(N3CCN(C)CC3)c(F)cc3c(=O)c(C(=O)O)cn1c23.O [LEVOFLOXACIN],0.25 µg/mL

# Test system: Staphylococcus aureus
# Test: Antibacterial activity against methicillin-resistant Staphylococcus aureus isolate 12-13
# Type: functional
# Procedure, shortened: as §2
row,SMILES,MIC
1,C[C@H]1COc2c(N3CCN(C)CC3)c(F)cc3c(=O)c(C(=O)O)cn1c23.C[C@H]1COc2c(N3CCN(C)CC3)c(F)cc3c(=O)c(C(=O)O)cn1c23.O [LEVOFLOXACIN],0.125 µg/mL

# Test system: Klebsiella pneumoniae
# Test: Antibacterial activity against extended-spectrum beta-lactamase-producing Klebsiella pneumoniae isolate 12-1
# Type: functional
# Procedure, shortened: as §1
row,SMILES,MIC
1,O=C(O)c1cn(C2CC2)c2cc(N3CCNCC3)c(F)cc2c1=O [CIPROFLOXACIN],2 µg/mL

# Test system: Staphylococcus epidermidis
# Test: Antibacterial activity against methicillin-sensitive Staphylococcus epidermidis isolate 12-1
# Type: functional
# Procedure, shortened: as §1
row,SMILES,MIC
1,O=C(O)c1cn(C2CC2)c2cc(N3CCNCC3)c(F)cc2c1=O [CIPROFLOXACIN],0.06 µg/mL
2,C[C@H]1COc2c(N3CCN(C)CC3)c(F)cc3c(=O)c(C(=O)O)cn1c23.C[C@H]1COc2c(N3CCN(C)CC3)c(F)cc3c(=O)c(C(=O)O)cn1c23.O [LEVOFLOXACIN],0.25 µg/mL

# Test system: Staphylococcus aureus
# Test: Antibacterial activity against methicillin-sensitive Staphylococcus aureus isolate 12-10
# Type: functional
# Procedure, shortened: as §1
row,SMILES,MIC
1,O=C(O)c1cn(C2CC2)c2cc(N3CCNCC3)c(F)cc2c1=O [CIPROFLOXACIN],0.25 µg/mL
2,C[C@H]1COc2c(N3CCN(C)CC3)c(F)cc3c(=O)c(C(=O)O)cn1c23.C[C@H]1COc2c(N3CCN(C)CC3)c(F)cc3c(=O)c(C(=O)O)cn1c23.O [LEVOFLOXACIN],0.06 µg/mL

# Test system: Escherichia coli
# Test: Antibacterial activity against extended-spectrum beta-lactamase-producing Escherichia coli isolate 12-1
# Type: functional
# Procedure, shortened: as §1
row,SMILES,MIC
1,C[C@H]1COc2c(N3CCN(C)CC3)c(F)cc3c(=O)c(C(=O)O)cn1c23.C[C@H]1COc2c(N3CCN(C)CC3)c(F)cc3c(=O)c(C(=O)O)cn1c23.O [LEVOFLOXACIN],16 µg/mL

# Test system: Staphylococcus epidermidis
# Test: Antibacterial activity against methicillin-resistant Staphylococcus epidermidis isolate 12-33
# Type: functional
# Procedure, shortened: as §2
row,SMILES,MIC
1,O=C(O)c1cn(C2CC2)c2cc(N3CCNCC3)c(F)cc2c1=O [CIPROFLOXACIN],0.015 µg/mL
2,C[C@H]1COc2c(N3CCN(C)CC3)c(F)cc3c(=O)c(C(=O)O)cn1c23.C[C@H]1COc2c(N3CCN(C)CC3)c(F)cc3c(=O)c(C(=O)O)cn1c23.O [LEVOFLOXACIN],8 µg/mL

# Test system: Escherichia coli
# Test: Antibacterial activity against extended-spectrum beta-lactamase-producing Escherichia coli isolate 12-2
# Type: functional
# Procedure, shortened: as §1
row,SMILES,MIC
1,C[C@H]1COc2c(N3CCN(C)CC3)c(F)cc3c(=O)c(C(=O)O)cn1c23.C[C@H]1COc2c(N3CCN(C)CC3)c(F)cc3c(=O)c(C(=O)O)cn1c23.O [LEVOFLOXACIN],16 µg/mL

# Test system: Pseudomonas aeruginosa
# Test: Antibacterial activity against Pseudomonas aeruginosa isolate 12-2
# Type: functional
# Procedure, shortened: as §1
row,SMILES,MIC
1,O=C(O)c1cn(C2CC2)c2cc(N3CCNCC3)c(F)cc2c1=O [CIPROFLOXACIN],16 µg/mL
2,C[C@H]1COc2c(N3CCN(C)CC3)c(F)cc3c(=O)c(C(=O)O)cn1c23.C[C@H]1COc2c(N3CCN(C)CC3)c(F)cc3c(=O)c(C(=O)O)cn1c23.O [LEVOFLOXACIN],16 µg/mL

# Test system: Klebsiella pneumoniae
# Test: Antibacterial activity against Klebsiella pneumoniae isolate 12-1
# Type: functional
# Procedure, shortened: as §1
row,SMILES,MIC
1,O=C(O)c1cn(C2CC2)c2cc(N3CCNCC3)c(F)cc2c1=O [CIPROFLOXACIN],0.03 µg/mL
2,C[C@H]1COc2c(N3CCN(C)CC3)c(F)cc3c(=O)c(C(=O)O)cn1c23.C[C@H]1COc2c(N3CCN(C)CC3)c(F)cc3c(=O)c(C(=O)O)cn1c23.O [LEVOFLOXACIN],0.06 µg/mL

# Test system: Klebsiella pneumoniae
# Test: Antibacterial activity against Klebsiella pneumoniae isolate 12-2
# Type: functional
# Procedure, shortened: as §1
row,SMILES,MIC
1,O=C(O)c1cn(C2CC2)c2cc(N3CCNCC3)c(F)cc2c1=O [CIPROFLOXACIN],0.125 µg/mL
2,C[C@H]1COc2c(N3CCN(C)CC3)c(F)cc3c(=O)c(C(=O)O)cn1c23.C[C@H]1COc2c(N3CCN(C)CC3)c(F)cc3c(=O)c(C(=O)O)cn1c23.O [LEVOFLOXACIN],0.06 µg/mL

# Test system: Klebsiella pneumoniae
# Test: Antibacterial activity against Klebsiella pneumoniae isolate 12-4
# Type: functional
# Procedure, shortened: as §1
row,SMILES,MIC
1,O=C(O)c1cn(C2CC2)c2cc(N3CCNCC3)c(F)cc2c1=O [CIPROFLOXACIN],0.125 µg/mL
2,C[C@H]1COc2c(N3CCN(C)CC3)c(F)cc3c(=O)c(C(=O)O)cn1c23.C[C@H]1COc2c(N3CCN(C)CC3)c(F)cc3c(=O)c(C(=O)O)cn1c23.O [LEVOFLOXACIN],0.25 µg/mL

# Test system: Staphylococcus epidermidis
# Test: Antibacterial activity against methicillin-resistant Staphylococcus epidermidis isolate 12-35
# Type: functional
# Procedure, shortened: as §2
row,SMILES,MIC
1,O=C(O)c1cn(C2CC2)c2cc(N3CCNCC3)c(F)cc2c1=O [CIPROFLOXACIN],0.015 µg/mL
2,C[C@H]1COc2c(N3CCN(C)CC3)c(F)cc3c(=O)c(C(=O)O)cn1c23.C[C@H]1COc2c(N3CCN(C)CC3)c(F)cc3c(=O)c(C(=O)O)cn1c23.O [LEVOFLOXACIN],0.125 µg/mL

# Test system: Staphylococcus epidermidis
# Test: Antibacterial activity against methicillin-resistant Staphylococcus epidermidis isolate 12-5
# Type: functional
# Procedure, shortened: as §2
row,SMILES,MIC
1,O=C(O)c1cn(C2CC2)c2cc(N3CCNCC3)c(F)cc2c1=O [CIPROFLOXACIN],0.015 µg/mL
2,C[C@H]1COc2c(N3CCN(C)CC3)c(F)cc3c(=O)c(C(=O)O)cn1c23.C[C@H]1COc2c(N3CCN(C)CC3)c(F)cc3c(=O)c(C(=O)O)cn1c23.O [LEVOFLOXACIN],0.125 µg/mL

# Test system: Escherichia coli
# Test: Antibacterial activity against Escherichia coli isolate 12-5
# Type: functional
# Procedure, shortened: as §1
row,SMILES,MIC
1,C[C@H]1COc2c(N3CCN(C)CC3)c(F)cc3c(=O)c(C(=O)O)cn1c23.C[C@H]1COc2c(N3CCN(C)CC3)c(F)cc3c(=O)c(C(=O)O)cn1c23.O [LEVOFLOXACIN],8 µg/mL

# Test system: Staphylococcus aureus
# Test: Antibacterial activity against Staphylococcus aureus […]
# Type: functional
# Procedure, shortened: as §1
row,SMILES,MIC
1,O=C(O)c1cn(C2CC2)c2cc(N3CCNCC3)c(F)cc2c1=O [CIPROFLOXACIN],0.25 µg/mL
2,C[C@H]1COc2c(N3CCN(C)CC3)c(F)cc3c(=O)c(C(=O)O)cn1c23.C[C@H]1COc2c(N3CCN(C)CC3)c(F)cc3c(=O)c(C(=O)O)cn1c23.O [LEVOFLOXACIN],0.125 µg/mL

# — ChEMBL document CHEMBL2331542, “Synthesis and in vitro antibacterial activity of quinolone/naphthyridone derivatives containing 3-alkoxyimino-4-(methyl)aminopiperidine scaffolds” (2013)
